In ChEMBL document CHEMBL1142137 (Antimicrob Agents Chemother, 2007):
≈ marks a conversion by molar mass, not a printed value.

How the values were obtained:
Streptococcus pneumoniae [1] = test: Antibacterial activity against penicillin-resistant Streptococcus pneumoniae P-54988; type: functional
In short: (§1)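 Tube dilution in Mueller-Hinton infusion broth with 5% sterile horse serum, using twofold antibiotic dilutions. Tubes were incubated 18 h at 37°C in 10% CO2-air. MIC was the lowest concentration with no turbidity visible to the naked eye.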

Streptococcus pneumoniae [2] = test: Antibacterial activity against penicillin-resistant Streptococcus pneumoniae P-12698; type: functional; in short: as §1
Streptococcus pneumoniae [3] = test: Antibacterial activity against penicillin-resistant Streptococcus pneumoniae P-15986; type: functional; in short: as §1
[4] = Cmax in leukopenic mouse with renal failure at 7 mg/kg, sc after 0.5 hrs; type: ADME, organism-based; design: dose 7 mg/kg, route subcutaneous; conditions: in vivo
[5] = Cmax in leukopenic mouse with renal failure at 15 mg/kg, sc after 0.5 hrs; type: ADME, organism-based; design: dose 15 mg/kg, route subcutaneous; conditions: in vivo
[6] = Cmax in leukopenic mouse with renal failure at 25 mg/kg, sc after 0.5 hrs; type: ADME, organism-based; design: dose 25 mg/kg, route subcutaneous; conditions: in vivo
[7] = Cmax in human at 1 g, po after 0.5 hrs; type: ADME, organism-based; design: dose 1 g, route oral; conditions: in vivo
[8] = Half life in leukopenic mouse with renal failure at 7 mg/kg, sc; type: ADME, organism-based; design: dose 7 mg/kg, route subcutaneous; conditions: in vivo
In short: (§2)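 Terminal t1/2 = ln 2/kel, kel from least-squares slope of linear portions of log concentration-time curve; data fitted to one-compartment open model, zero-order absorption, first-order elimination.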

[9] = Half life in leukopenic mouse with renal failure at 15 mg/kg, sc; type: ADME, organism-based; design: dose 15 mg/kg, route subcutaneous; conditions: in vivo; in short: as §2
[10] = Half life in leukopenic mouse with renal failure at 25 mg/kg, sc; type: ADME, organism-based; design: dose 25 mg/kg, route subcutaneous; conditions: in vivo; in short: as §2
[11] = Half life in human at 1 g, po; type: ADME, organism-based; conditions: in vivo
[12] = AUC in leukopenic mouse with renal failure at 7 mg/kg, sc; type: ADME, organism-based; design: dose 7 mg/kg, route subcutaneous; conditions: plasma
In short: (§3)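 Uninfected female Swiss mice (6-7 weeks) made leukopenic with cyclophosphamide (150 mg/kg i.p. […] from 4 days pre-challenge) and given uranyl nitrate 6 mg/kg i.p. once, 4 days earlier. […] AUC0-24 by trapezoid method from one-compartment fit.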

[13] = AUC in leukopenic mouse with renal failure at 15 mg/kg, sc; type: ADME, organism-based; design: dose 15 mg/kg, route subcutaneous; conditions: plasma; in short: as §3
[14] = AUC in leukopenic mouse with renal failure at 25 mg/kg, sc; type: ADME, organism-based; design: dose 25 mg/kg, route subcutaneous; conditions: plasma; in short: as §3
[15] = AUC in human at 1 g, po; type: ADME, organism-based; conditions: plasma
Mus musculus [16] = test: T>MIC in leukopenic mouse with renal failure at 7 mg/kg, sc; type: ADME, organism-based; design: dose 7 mg/kg, route subcutaneous; conditions: in vivo
Mus musculus [17] = test: T>MIC in leukopenic mouse with renal failure at 15 mg/kg, sc; type: ADME, organism-based; design: dose 15 mg/kg, route subcutaneous; conditions: in vivo
Mus musculus [18] = test: T>MIC in leukopenic mouse with renal failure at 25 mg/kg, sc; type: ADME, organism-based; design: dose 25 mg/kg, route subcutaneous; conditions: in vivo
Mus musculus [19] = test: Effect on survival of Swiss mouse infected with penicillin-resistant Streptococcus pneumoniae P-54988 at 15 mg/kg, sc; type: functional; conditions: route subcutaneous
In short: (§4)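 Female Swiss albino mice, 6-7 weeks old, made leukopenic with cyclophosphamide 150 mg/kg ip daily ×3 from 4 days before challenge. Renal failure from one uranyl nitrate 6 mg/kg ip dose 4 days before challenge. Intratracheal inoculum of ~10^7 log-phase CFU under pentobarbital. […] 12-15 mice/group; deaths recorded daily for 10 days; Mantel-Haenszel comparison.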

Mus musculus [20] = test: Effect on survival of Swiss mouse infected with penicillin-resistant Streptococcus pneumoniae P-12698 at 15 mg/kg, sc; type: functional; conditions: route subcutaneous; in short: as §4
Mus musculus [21] = test: Effect on survival of Swiss mouse infected with penicillin-resistant Streptococcus pneumoniae P-12698 at 25 mg/kg, sc; type: functional; conditions: route subcutaneous; in short: as §4
Mus musculus [22] = test: Effect on survival of Swiss mouse infected with penicillin-resistant Streptococcus pneumoniae P-15986 at 15 mg/kg, sc; type: functional; conditions: route subcutaneous; in short: as §4
Streptococcus pneumoniae [23] = test: Antibacterial activity against penicillin-susceptible Streptococcus pneumoniae P-52181
Mus musculus [24] = test: Effect on survival of Swiss mouse infected with penicillin-susceptible Streptococcus pneumoniae P-52181 at 15 mg/kg, sc

CC1(C)S[C@@H]2[C@H](NC(=O)[C@H](N)c3ccc(O)cc3)C(=O)N2[C@H]1C(=O)O [AMOXICILLIN]
MIC (Streptococcus pneumoniae [1]): 2 µg/mL (≈ 5.47 µM)
MIC (Streptococcus pneumoniae [2]): 2 µg/mL (≈ 5.47 µM)
MIC (Streptococcus pneumoniae [3]): 4 µg/mL (≈ 10.9 µM)
Cmax [4]: 13000 ng/mL
Cmax [5]: 28000 ng/mL
Cmax [6]: 85000 ng/mL
Cmax [7]: 19000 ng/mL
half-life [8]: 1.6 h
half-life [9]: 1.6 h
half-life [10]: 1.7 h
half-life [11]: 1.5 h
AUC [12]: 46000 ng·h/mL
AUC [13]: 80000 ng·h/mL
AUC [14]: 227000 ng·h/mL
AUC [15]: 68000 ng·h/mL
T>MIC (Mus musculus [16]): 4 h
T>MIC (Mus musculus [17]): 4 h
T>MIC (Mus musculus [18]): 8 h
survival at 15 mg/kg (Mus musculus [19]): 81%
survival at 15 mg/kg (Mus musculus [20]): 50%
survival at 25 mg/kg (Mus musculus [21]): 57%
survival at 15 mg/kg (Mus musculus [22]): 82%
MIC (Streptococcus pneumoniae [23]): 0.03 µg/mL (≈ 0.0821 µM)
survival at 15 mg/kg (Mus musculus [24]): 83%
